According to ChEMBL document CHEMBL4229390, “Structure-guided evolution of a 2-phenyl-4-carboxyquinoline chemotype into PPARα selective agonists: New leads for oculovascular conditions” (Bioorg Med Chem Lett, 2018):
The source made the active and inactive calls. No cut-off for these calls is given here.

Tests used:
Homo sapiens = species: Homo sapiens; experiment: Antimigratory activity in HRCEC after 10 to 24 hrs by wound healing assay; assay type: functional
Outline: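 Wound healing (scratch) assay in human retinal capillary endothelial cells, closure assessed at 10 h and 24 h incubation. Performed three times in triplicate; mean ± S.D.; Student's t-test.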

[1] = target: T1, Peroxisome proliferator-activated receptor alpha (Mus musculus) (UniProt P23204); experiment: Agonist activity at PPARalpha in C57BL/6N mouse assessed as upregulation of Slc25a20 gene expression at 10 to 100 uM after 24 hrs by RT-PCR method
T1 sequence (whole entry): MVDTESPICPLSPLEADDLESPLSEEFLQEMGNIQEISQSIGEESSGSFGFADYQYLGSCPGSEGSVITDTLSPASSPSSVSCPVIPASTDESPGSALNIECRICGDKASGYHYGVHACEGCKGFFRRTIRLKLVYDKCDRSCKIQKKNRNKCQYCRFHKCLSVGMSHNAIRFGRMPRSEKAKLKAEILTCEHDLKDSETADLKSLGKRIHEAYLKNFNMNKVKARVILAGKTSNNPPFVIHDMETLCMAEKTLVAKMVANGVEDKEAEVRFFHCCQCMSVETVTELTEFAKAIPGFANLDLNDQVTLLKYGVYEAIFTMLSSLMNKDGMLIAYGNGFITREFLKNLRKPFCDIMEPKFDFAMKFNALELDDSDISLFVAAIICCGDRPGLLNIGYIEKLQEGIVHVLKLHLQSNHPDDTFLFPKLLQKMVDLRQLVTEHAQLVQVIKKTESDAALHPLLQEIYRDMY
Outline: (§1)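 Mouse 661W cells treated for 24 h; target mRNA quantified by RT-PCR (n = 6). Reported as mean ± S.D.; group differences tested with Student's t-test.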

[2] = target: T1, Peroxisome proliferator-activated receptor alpha (Mus musculus); experiment: Agonist activity at PPARalpha in C57BL/6N mouse assessed as upregulation of Acadm gene expression at 10 to 100 uM after 24 hrs by RT-PCR method; outline: as §1
[3] = target: T1, Peroxisome proliferator-activated receptor alpha (Mus musculus); experiment: Agonist activity at PPARalpha in C57BL/6N mouse assessed as upregulation of PPARalpha protein expression after 24 hrs by Western blot method
Outline: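 Mouse 661W cells exposed for 24 h. PPARα protein detected by Western blot and quantified by densitometry. Experiments performed three times in triplicate; mean ± S.D.; Student's t-test.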

[4] = target: T1, Peroxisome proliferator-activated receptor alpha (Mus musculus); experiment: Agonist activity at PPARalpha in C57BL/6N mouse assessed as upregulation of Cpt1a gene expression at 10 to 100 uM after 24 hrs by RT-PCR method; outline: as §1
[5] = target: T2, Peroxisome proliferator-activated receptor gamma (Homo sapiens, UniProt P37231); experiment: Agonist activity at human PPARgamma after 22 to 24 hrs by luciferase reporter gene assay
T2 sequence (P37231 whole entry): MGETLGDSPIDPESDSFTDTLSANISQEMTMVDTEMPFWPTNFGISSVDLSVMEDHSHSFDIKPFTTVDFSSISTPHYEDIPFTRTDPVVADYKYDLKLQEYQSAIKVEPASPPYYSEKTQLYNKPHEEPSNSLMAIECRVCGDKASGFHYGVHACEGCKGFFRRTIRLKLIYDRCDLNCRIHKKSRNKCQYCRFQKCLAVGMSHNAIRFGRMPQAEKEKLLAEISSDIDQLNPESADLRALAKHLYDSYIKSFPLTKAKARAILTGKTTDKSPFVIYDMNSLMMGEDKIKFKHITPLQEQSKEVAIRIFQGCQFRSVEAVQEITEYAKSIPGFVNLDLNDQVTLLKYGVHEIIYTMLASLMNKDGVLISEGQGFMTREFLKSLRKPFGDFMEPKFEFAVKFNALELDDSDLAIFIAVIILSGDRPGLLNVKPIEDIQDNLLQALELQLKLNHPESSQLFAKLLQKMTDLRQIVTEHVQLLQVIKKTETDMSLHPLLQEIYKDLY
Outline: (§2)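 Human PPAR luciferase reporter cell lines; luciferase read-out through oxyluciferin production. 10-point dose-response in triplicate, single experiment, giving EC50.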

[6] = target: T1, Peroxisome proliferator-activated receptor alpha (Mus musculus); experiment: Agonist activity at PPARalpha in C57BL/6N mouse assessed as upregulation of Fabp3 gene expression at 10 to 100 uM after 24 hrs by RT-PCR method; outline: as §1
[7] = target: T3, Peroxisome proliferator-activated receptor delta (Homo sapiens, UniProt Q03181); experiment: Agonist activity at human PPARdelta after 22 to 24 hrs by luciferase reporter gene assay
T3 sequence (Q03181 whole entry): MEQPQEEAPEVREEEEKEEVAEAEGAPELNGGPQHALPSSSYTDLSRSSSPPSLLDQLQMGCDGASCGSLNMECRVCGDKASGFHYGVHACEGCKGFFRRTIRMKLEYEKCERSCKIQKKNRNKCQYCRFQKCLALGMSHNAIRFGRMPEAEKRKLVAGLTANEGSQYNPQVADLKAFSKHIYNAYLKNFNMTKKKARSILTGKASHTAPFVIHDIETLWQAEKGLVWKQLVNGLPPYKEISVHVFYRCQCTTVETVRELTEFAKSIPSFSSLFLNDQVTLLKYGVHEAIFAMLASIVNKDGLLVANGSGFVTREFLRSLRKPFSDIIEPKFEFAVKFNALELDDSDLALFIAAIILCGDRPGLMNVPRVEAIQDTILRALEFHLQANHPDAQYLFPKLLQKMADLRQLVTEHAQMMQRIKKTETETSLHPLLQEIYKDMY

[8] = target: T4, Peroxisome proliferator-activated receptor alpha (Homo sapiens) (UniProt Q07869); experiment: Agonist activity at human PPARalpha at 5 uM after 22 to 24 hrs by luciferase reporter gene assay
T4 sequence (whole entry): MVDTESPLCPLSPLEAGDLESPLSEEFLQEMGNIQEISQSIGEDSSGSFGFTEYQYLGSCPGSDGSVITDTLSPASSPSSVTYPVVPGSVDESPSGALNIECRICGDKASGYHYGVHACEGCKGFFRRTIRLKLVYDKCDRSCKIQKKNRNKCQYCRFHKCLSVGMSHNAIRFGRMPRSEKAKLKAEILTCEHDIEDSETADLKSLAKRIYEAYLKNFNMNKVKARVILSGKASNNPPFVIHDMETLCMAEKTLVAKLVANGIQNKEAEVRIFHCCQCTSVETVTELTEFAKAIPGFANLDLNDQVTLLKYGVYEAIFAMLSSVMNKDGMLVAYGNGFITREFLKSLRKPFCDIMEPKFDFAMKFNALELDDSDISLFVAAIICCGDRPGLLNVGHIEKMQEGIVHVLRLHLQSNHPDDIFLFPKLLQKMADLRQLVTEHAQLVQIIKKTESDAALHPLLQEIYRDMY
Outline: (§3)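 hPPARα luciferase reporter cells; read-out via oxyluciferin production. […] Fold-induction over DMSO control ± S.E. (n = 3), single experiment.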

[9] = target: T4, Peroxisome proliferator-activated receptor alpha (Homo sapiens); experiment: Agonist activity at human PPARalpha at 10 uM after 22 to 24 hrs by luciferase reporter gene assay; outline: as §3
[10] = target: T5, Peroxisome proliferator-activated receptor alpha (Homo sapiens, UniProt Q07869); experiment: Agonist activity at human PPARalpha after 22 to 24 hrs by luciferase reporter gene assay; outline: as §2
T5 sequence (Q07869 whole entry): T4 sequence (whole entry)

[11] = target: T4, Peroxisome proliferator-activated receptor alpha (Homo sapiens); experiment: Agonist activity at human PPARalpha after 22 to 24 hrs by luciferase reporter gene assay relative to GW590735; outline: as §2
[12] = target: T5, Peroxisome proliferator-activated receptor alpha; experiment: Agonist activity at PPARalpha (unknown origin) expressed in reporter combo cells after 36 hrs by dual luciferase reporter gene assay; assay type: cell-based
Outline: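 Human PPARα luciferase reporter cell line. Luciferase activity was read indirectly as oxyluciferin production. EC50 came from a 10-point dose-response, dosed in triplicate in a single experiment. In the initial screen, agonism was expressed as fold-induction over the DMSO control (n = 3) at 5 and 50 μM.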

Compound | EC50 [5] [µM] | EC50 [7] [µM] | Activity [8] | Activity [9] | further results
O=C(O)c1cccc(NCc2ccc(OCc3ccccc3)cc2)c1 |  |  | Active | Active | 
CC(C)(Oc1cccc(NCc2ccc(OCc3ccc(Cl)cc3)cc2)c1)C(=O)O |  |  | inactive | Active | 
CC(C)(Oc1cccc(NCc2ccc(OCc3cc(F)cc(F)c3)cc2)c1)C(=O)O |  |  | inactive | Active | 
O=C(O)c1cccc(NCc2ccc(OCc3cc(F)cc(F)c3)cc2)c1 |  |  | Active | Active | 
CC(C)(Oc1cccc(NCc2ccc(OCc3ccccc3)cc2)c1)C(=O)O |  |  | inactive | Active | 
O=C(O)c1cccc(NCc2ccc(OCc3ccc(Cl)cc3Cl)cc2)c1 |  |  | Active |  | 
Cc1c(Cl)ccc2c(C(=O)O)cc(-c3ccccc3)nc12 |  |  |  |  | EC50 [12]: 25 to 50 µM

Second part, led by results:

EC50 [5] [µM] | EC50 [7] [µM] | Activity [8] | Activity [9] | Compound | further results
> 100 | > 100 |  |  | COc1ccc(COc2ccc(CNc3cccc(C(=O)O)c3)cc2)cc1 | Activity (Homo sapiens): Dose-dependent effect; Activity [1]: Active; Activity [2]: Active; Activity [3]: Dose-dependent effect; Activity [4]: Active; Activity [6]: Active
18.3 | 38.6 | inactive | Active | COc1ccc(COc2ccc(CNc3cccc(OC(C)(C)C(=O)O)c3)cc2)cc1 | 
> 100 | > 100 |  |  | COc1ccc(COc2ccc(CNc3cccc(C(=O)O)c3)c(OCc3ccc(OC)cc3)c2)cc1 | EC50 [10]: 5.1 µM; fold change (FC) [11]: 1.1
5.6 | 8.9 |  |  | COc1ccc(COc2ccc(CNc3cccc(OC(C)(C)C(=O)O)c3)c(OCc3ccc(OC)cc3)c2)cc1 | EC50 [10]: 2.1 µM; fold change (FC) [11]: 1.4
 |  | Active | Active | O=C(O)c1cccc(NCc2ccc(OCc3ccc(Cl)cc3)cc2)c1 | 
 |  | Active |  | O=C(O)c1cccc(NCc2ccc(OCc3ccc([N+](=O)[O-])cc3)cc2)c1 | 
